# Sampled rows, rich in hits. Any-hit rate of the full collection: about 2%.
# MT1-MMP act inh: blocks activation of human MT1-MMP | P50281 | HT1080 RFP-PRO-GFP cells, GFP/RFP ratio fluorescence, overnight; percent of plate control window, DMSO zero | GFP/RFP ratio change, % at 20 µM | actives 0.061% (n = 360,000);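 active = GFP/RFP ratio change of at least 30% with cell ATP level not reduced by more than half and red fluorescence within 50% of control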
#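 Compound: 20 µM single dose, 1% DMSO / System: HT1080 RFP-PRO-GFP cells / Controls: DMSO and RFP-L50D-GFP cell wells / Read-out basis: GFP/RFP fluorescence ratio / Schedule: overnight compound exposure at 37 °C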
# ABCB6 inh 2: blocks the human ABCB6 transporter; K562-ABCB6 porphyrin accumulation, flow cytometry, 1 h; hits give low values; fluorescence ratio to DMSO, % at 10 µM; actives 0.19% (n = 360,000);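 active = fluorescence ratio to DMSO below 75%, the collection mean minus 3 SD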;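 note: signal is porphyrin accumulated inside mitochondria; lower ratio means ABCB6 inhibition with less porphyrin fluorescence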
# FGF22 binding-1: FGF22 (human) thermal shift binding. Q9HCT0. recombinant FGF22 thermal shift, SYPRO orange fluorescence; percent of sucrose octasulfate shift, DMSO zero. activity (Tm shift, normalised), % at 9.99 µM. actives 1.5% (n = 340,000);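 active = mean Tm shift, scaled 0 neutral to 100 positive control, at about 1.3% or above, every replicate too, limit read from the data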
# VLA-4 inh: inhibition in a human VLA-4 binding assay. P13612. VLA-4 expressing cells, ligand binding flow cytometry. inhibition, % (about 7 µM as worked out from the volumes in the protocol). actives 0.2% (n = 330,000). AID 2557; in the data active = inhibition above about 50%
# Granule exo inh: blocks lytic granule exocytosis; TALL-104 LAMP-1 surface exposure, flow cytometry; cells stimulated with thapsigargin and PMA; inhibition, % at 10 µM; actives 0.66% (n = 360,000);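 active = inhibition above about 55%, limit read from the data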
# DAGLB inhibitor: blocks human DAGLB lipase activity; Q8NCG7; HEK293T DAGLB membrane lysate, EnzChek fluorogenic substrate; inhibition, % at 5.17 µM; actives 0.059% (n = 340,000); in the data active = inhibition above about 34%
# Target sequence (Q8NCG7 whole entry, looked up): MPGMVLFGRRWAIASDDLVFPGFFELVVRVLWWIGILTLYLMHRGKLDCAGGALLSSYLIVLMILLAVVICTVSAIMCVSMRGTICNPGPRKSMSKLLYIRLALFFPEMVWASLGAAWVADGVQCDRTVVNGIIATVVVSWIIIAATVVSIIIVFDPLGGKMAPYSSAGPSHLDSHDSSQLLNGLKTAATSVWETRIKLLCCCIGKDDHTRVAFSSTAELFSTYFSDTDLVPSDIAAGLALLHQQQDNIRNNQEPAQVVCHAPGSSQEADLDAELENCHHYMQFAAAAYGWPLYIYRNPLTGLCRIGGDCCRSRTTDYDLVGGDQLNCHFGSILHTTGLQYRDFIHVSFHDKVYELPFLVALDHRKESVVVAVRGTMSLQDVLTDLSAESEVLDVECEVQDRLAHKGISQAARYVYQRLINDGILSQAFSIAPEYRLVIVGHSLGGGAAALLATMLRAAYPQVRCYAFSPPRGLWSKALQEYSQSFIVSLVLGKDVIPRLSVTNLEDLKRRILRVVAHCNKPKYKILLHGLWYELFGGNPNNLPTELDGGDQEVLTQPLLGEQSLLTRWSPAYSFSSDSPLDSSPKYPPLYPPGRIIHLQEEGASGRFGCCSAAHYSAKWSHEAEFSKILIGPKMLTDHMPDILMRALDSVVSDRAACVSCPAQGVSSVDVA
# FGF22 binding-2: binds human FGF22 shifting its melting temperature; shares compounds with FGF22 binding-1; AID 720646; thermal shift activity, °C (ΔTm) at 38 µM; recombinant FGF22 thermal shift, SYPRO orange fluorescence; actives 2% (n = 1,000);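 active = fitted rise in melting shift crosses a set limit at or below the top valid dose tested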
# FGF22 TSA DP: FGF22 (human) binding by thermal shift. shares compounds with FGF22 binding-1. AID 743017. Tm shift (activity), % at 38 µM. Thermal shift assay, SYPRO orange, melting temperature shift. 50 tested, under 10 active;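 active = compounds whose fitted dose curve of melting temperature shift rises past a set threshold within the tested doses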
# TSA no protein: compound-only SYPRO artifact for FGF22 binders; shares compounds with FGF22 binding-1; compound-only SYPRO orange thermal shift counter-screen, no protein; AC50, µM (highest dose often 38 µM); actives 2% (n = 1,000);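 active = rising signal whose fitted curve reaches the 0.54 level within the top valid dose, showing a melting point, actives reach about 13 µM in these data; inactive = the rest, including activity in the opposite direction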; note: value is where the raw curve crosses a fixed level and not half-maximal
# Numbers stand for hits; . = inactive; / = no result shown.
SMILES,MT1-MMP act inh,ABCB6 inh 2,FGF22 binding-1,VLA-4 inh,Granule exo inh,DAGLB inhibitor,FGF22 binding-2,TSA no protein,others
COc1ccc(S(=O)(=O)N(C)C[C@@H]2Oc3c(NC(=O)C4CCCCC4)cccc3C(=O)N([C@H](C)CO)C[C@@H]2C)cc1,/,/,.,/,/,/,/,/,
COCC(=O)Nc1ccc2c(c1)[C@@H]1C[C@H](CC(=O)N3CCc4ccccc4C3)O[C@@H](CO)[C@@H]1O2,/,/,.,/,/,/,/,/,
CC(=O)N1[C@H](CO)[C@@H](c2ccccc2)C12CN(C(=O)c1ccccn1)C2,/,/,1.3,/,/,/,.,.,
CC(C)CC#Cc1cnc2c(c1)C(=O)N([C@H](C)CO)C[C@H](C)[C@H](CN(C)C(=O)Cc1ccncc1)O2,/,/,.,/,/,/,/,/,
CN1CCN(C(=O)[C@@H]2[C@@H](CO)[C@@H]3Cn4c(ccc(-c5cncnc5)c4=O)[C@@H]3N2CC2CC2)CC1,/,/,.,/,/,/,/,/,
C[C@@H]1CCCCO[C@H](CN(C)C)[C@H](C)CN([C@@H](C)CO)C(=O)c2cc(NC(=O)CCCN(C)C)ccc2O1,/,/,.,/,/,/,/,/,
Cc1nc2nc[nH]n2c(=O)c1NS(=O)(=O)c1ccc(F)cc1,.,.,.,.,.,.,/,/,
CC(C)N(C[C@H]1[C@H](c2ccccc2)[C@@H](CO)N1S(C)(=O)=O)C(=O)CN(C)C,/,/,1.2,/,/,/,.,.,
C[C@@H]1CN([C@@H](C)CO)C(=O)c2cccc(N(C)C)c2O[C@H]1CN(C)Cc1ccc(C(=O)O)cc1,/,/,2.7,/,/,/,.,.,
C[C@@H]1CN([C@@H](C)CO)S(=O)(=O)c2ccc(C3=CCCC3)cc2O[C@@H]1CN(C)C(=O)C1CCCCC1,/,/,1.5,/,/,/,.,.,
CCC(=O)N1[C@H](CO)[C@@H](c2ccccc2)[C@H]1CN(C)C(=O)CN1CCOCC1,/,/,1.6,/,/,/,.,.,
NC(=O)c1sc2nc(N3CCCCC3)c3c(c2c1N)CCCC3,.,.,/,.,.,.,/,/,
OC[C@H]1[C@@H](c2ccc(-c3cccnc3)cc2)[C@H]2CN(Cc3ccccn3)CCCCN21,/,/,1.7,/,/,/,.,.,
Cc1ccc2nc(-c3ccc(NC(=O)COCC(=O)O)cc3)sc2c1,.,.,23,.,.,.,.,.,
O=C(NC1CCCc2ccccc21)c1ccccc1 (stereo not given),.,.,.,.,.,.,/,/,
Nc1c(C(=O)NCc2ccc(Cl)cc2)sc2nc3c(c(C(F)(F)F)c12)CCC3,.,.,/,.,.,.,/,/,
COCc1cc(C)nc(OCC(=O)N/N=C/c2ccc(C)cc2)c1C#N,.,.,.,.,.,.,/,/,
COc1ccc(C(=O)NNC(=S)NC(=O)c2cc(-c3ccccc3)nc3ccccc23)cc1,.,.,/,.,.,.,/,/,
C[C@H](CO)N1C[C@H](C)[C@@H](CN(C)S(=O)(=O)c2ccc(Cl)cc2)Oc2ccc(N(C)C)cc2C1=O,/,/,.,/,/,/,/,/,
C[C@@H]1CCCCO[C@@H](CN(C)S(=O)(=O)c2ccc(Cl)cc2)[C@H](C)CN([C@@H](C)CO)C(=O)c2cc(NS(C)(=O)=O)ccc2O1,/,/,.,/,/,/,/,/,
CC(=O)Nc1cccc(C(=O)N/N=C/c2c[nH]c3ccccc23)c1,.,.,3.8,.,.,.,/,.,FGF22 TSA DP=.
C[C@@H]1CN([C@@H](C)CO)C(=O)c2cc(NC(=O)C3CC3)ccc2O[C@@H]1CN(C)C(=O)Nc1ccc2c(c1)OCO2,/,/,2.4,/,/,/,.,.,
C[C@H](CO)N1C[C@H](C)[C@@H](CN(C)C(=O)Nc2ccc3c(c2)OCO3)Oc2ccc(NC(=O)C3CC3)cc2C1=O,/,/,.,/,/,/,/,/,
O=C(O)c1ccc(NS(=O)(=O)c2ccc(Cl)c(C(=O)Nc3ccccc3)c2)cc1,.,.,.,.,.,.,/,/,
C/C=C/c1ccc([C@H]2[C@@H](CO)N(C(=O)C3CC3)C23CN(C(=O)NC(C)C)C3)cc1,/,/,.,/,/,/,/,/,
SMILES,MT1-MMP act inh,ABCB6 inh 2,FGF22 binding-1,VLA-4 inh,Granule exo inh,DAGLB inhibitor,FGF22 binding-2,TSA no protein,others
Cc1ccc(S(=O)(=O)N2C[C@H](O)COC[C@H]3O[C@H](CC(=O)NCc4ccc(Cl)c(Cl)c4)CC[C@@H]32)cc1,/,/,1.4,/,/,/,.,.,FGF22 TSA DP=.
C[C@@H]1CN([C@H](C)CO)C(=O)c2cc(N(C)C)ccc2O[C@@H]1CN(C)CC1CCCCC1,/,/,1.4,/,/,/,.,.,
O=C(C[C@@H]1C[C@@H]2c3cc(NC(=O)NC4CCCCC4)ccc3O[C@@H]2[C@@H](CO)O1)NCCc1ccccc1,/,/,.,/,/,/,/,/,
O=S(=O)(/N=C(\Sc1ccccc1)c1ccccc1)c1ccc(Cl)cc1,.,.,/,.,.,.,/,/,
Cc1nc2ccc(NC(=O)c3cc([N+](=O)[O-])cc([N+](=O)[O-])c3Cl)cc2s1,.,.,2.1,.,.,.,.,.,
Cc1noc(C)c1S(=O)(=O)Nc1ccc2c(c1)C(=O)N([C@H](C)CO)C[C@H](C)[C@H](CN(C)S(=O)(=O)c1cccs1)O2,/,/,.,/,/,/,/,/,
Cc1ccc(-c2ccccc2[C@H]2[C@@H](C#N)N(C(=O)Cc3cccnc3)[C@H]2CO)cc1,/,/,.,/,/,/,/,/,
Cc1ccn(-c2ccc(NC(=O)c3cccs3)cc2)n1,.,.,1.8,.,.,.,.,.,FGF22 TSA DP=.
COC(=O)c1cn(NC(=O)Cc2ccccc2OC)c(=O)c2ccccc12,.,.,2.1,.,.,.,.,.,
CCCC(=O)Nc1ccc2c(c1)C(=O)N(C)C[C@H](OC)[C@H](C)CN(Cc1ccccc1)[C@@H](C)CO2,/,/,.,/,/,/,/,/,
O=C(C[C@H]1CC[C@@H]2[C@H](COC[C@H](O)CN2S(=O)(=O)c2cccc(F)c2)O1)Nc1ccccc1,/,/,2.0,/,/,/,.,.,
C[C@@H]1CN([C@H](C)CO)C(=O)Cc2cc(NC(=O)C3CC3)ccc2O[C@H]1CN(C)S(=O)(=O)c1cn(C)cn1,/,/,1.3,/,/,/,.,.,
COc1ccc2c3c(n(C)c2c1)[C@@H](CO)N(Cc1ccccc1)CC31CCN(C(=O)c2ccccc2F)CC1,/,/,.,/,/,/,/,/,
OC[C@@H]1[C@@H](c2ccc(-c3cccnc3)cc2)[C@H]2CN(Cc3ccccn3)CCCCN12,/,/,1.3,/,/,/,.,.,
COc1ccc(Nc2nc3ccc(OC)cc3s2)cc1,.,.,1.5,.,.,.,.,.,FGF22 TSA DP=.

# Bioassay records from PubChem.
